Reference: ChEMBL document CHEMBL5705905, “Pharmacological targeting of kinases MST1 and MST2 augments tissue repair and regeneration” (Sci Transl Med, 2016)
The source made the active and inactive calls. The calls are words filed in the database; no cut-off is given here.

How the values were obtained:
[1] = test system: Tyrosine-protein kinase ABL1 (Homo sapiens), P00519 [F317I]; assay: Inhibition of phosphorylated ABL1 F317I mutant (unknown origin) assessed as remaining activity at 1 uM by Kinome scan method relative to control
[2] = molecular target: Mitotic checkpoint serine/threonine-protein kinase BUB1 (Homo sapiens) (UniProt O43683); assay: Inhibition of BUB1 (unknown origin) assessed as remaining activity at 1 uM by Kinome scan method relative to control
Summary of the method: (§1)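 KINOMEscan active-site-dependent competition-binding panel of 468 kinases, compound at 1 μM from a DMSO stock. Result reported as ctrl% = (test signal − positive control signal)/(negative control signal − positive control signal) × 100. The negative control is DMSO (100%) and the positive control is a control compound (0%). Lower ctrl% means tighter binding.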

[3] = molecular target: Calcium/calmodulin-dependent protein kinase type 1 (Homo sapiens) (UniProt Q14012); assay: Inhibition of CAMK1 (unknown origin) assessed as remaining activity at 1 uM by Kinome scan method relative to control; summary of the method: as §1
[4] = molecular target: Death-associated protein kinase 3 (Homo sapiens) (UniProt O43293); assay: Inhibition of DAPK3 (unknown origin) assessed as remaining activity at 1 uM by Kinome scan method relative to control
Summary of the method: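 Active-site-dependent competition-binding profiling (KINOMEscan) at 1 μM against a 468-kinase panel; compound supplied from a 10 mM DMSO stock. Read-out is ctrl% = (test signal − positive control signal)/(negative control signal − positive control signal) × 100. DMSO is the negative control (100%) and a control compound the positive control (0%). Lower ctrl% means tighter binding.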

[5] = molecular target: Epithelial discoidin domain-containing receptor 1 (Homo sapiens) (UniProt Q08345); assay: Inhibition of DDR1 (unknown origin) assessed as remaining activity at 1 uM by Kinome scan method relative to control
[6] = molecular target: Receptor tyrosine-protein kinase erbB-4 (Homo sapiens) (UniProt Q15303); assay: Inhibition of ERBB4 (unknown origin) assessed as remaining activity at 1 uM by Kinome scan method relative to control
[7] = test system: eIF-2-alpha kinase GCN2 (Homo sapiens), Q9P2K8 [S808G]; assay: Inhibition of GCN2 S808G mutant kinase domain 2 (unknown origin) assessed as remaining activity at 1 uM by Kinome scan method relative to control
[8] = molecular target: Homeodomain-interacting protein kinase 3 (Homo sapiens) (UniProt Q9H422); assay: Inhibition of HIPK3 (unknown origin) assessed as remaining activity at 1 uM by Kinome scan method relative to control
[9] = molecular target: Hormonally up-regulated neu tumor-associated kinase (Homo sapiens) (UniProt P57058); assay: Inhibition of HUNK (unknown origin) assessed as remaining activity at 1 uM by Kinome scan method relative to control
[10] = molecular target: Dual specificity mitogen-activated protein kinase kinase 5 (Homo sapiens) (UniProt Q13163); assay: Inhibition of MEK5 (unknown origin) assessed as remaining activity at 1 uM by Kinome scan method relative to control
[11] = molecular target: Serine/threonine-protein kinase Nek4 (Homo sapiens) (UniProt P51957); assay: Inhibition of NEK4 (unknown origin) assessed as remaining activity at 1 uM by Kinome scan method relative to control
[12] = molecular target: Calcium-dependent protein kinase 1 (Plasmodium falciparum) (UniProt P62344); assay: Inhibition of Plasmodium falciparum CDPK1 assessed as remaining activity at 1 uM by Kinome scan method relative to control
[13] = test system: Phosphatidylinositol 4,5-bisphosphate 3-kinase catalytic subunit alpha isoform (Homo sapiens), P42336 [E545A]; assay: Inhibition of PIK3CA E545A mutant (unknown origin) assessed as remaining activity at 1 uM by Kinome scan method relative to control
[14] = test system: Phosphatidylinositol 4,5-bisphosphate 3-kinase catalytic subunit alpha isoform (Homo sapiens), P42336 [M1043I]; assay: Inhibition of PIK3CA M1043I mutant (unknown origin) assessed as remaining activity at 1 uM by Kinome scan method relative to control
[15] = molecular target: Serine/threonine-protein kinase pim-3 (Homo sapiens) (UniProt Q86V86); assay: Inhibition of PIM3 (unknown origin) assessed as remaining activity at 1 uM by Kinome scan method relative to control
[16] = molecular target: Phosphatidylinositol 5-phosphate 4-kinase type-2 beta (Homo sapiens) (UniProt P78356); assay: Inhibition of PIP5K2B (unknown origin) assessed as remaining activity at 1 uM by Kinome scan method relative to control
[17] = molecular target: Serine/threonine-protein kinase PLK4 (Homo sapiens) (UniProt O00444); assay: Inhibition of PLK4 (unknown origin) assessed as remaining activity at 1 uM by Kinome scan method relative to control
[18] = molecular target: Protein kinase C theta type (Homo sapiens) (UniProt Q04759); assay: Inhibition of PRKCQ (unknown origin) assessed as remaining activity at 1 uM by Kinome scan method relative to control
[19] = molecular target: Serine/threonine-protein kinase SIK3 (Homo sapiens) (UniProt Q9Y2K2); assay: Inhibition of QSK (unknown origin) assessed as remaining activity at 1 uM by Kinome scan method relative to control
[20] = molecular target: Receptor-interacting serine/threonine-protein kinase 4 (Homo sapiens) (UniProt P57078); assay: Inhibition of RIPK4 (unknown origin) assessed as remaining activity at 1 uM by Kinome scan method relative to control
[21] = molecular target: STE20/SPS1-related proline-alanine-rich protein kinase (Homo sapiens) (UniProt Q9UEW8); assay: Inhibition of STK39 (unknown origin) assessed as remaining activity at 1 uM by Kinome scan method relative to control
[22] = molecular target: Serine/threonine-protein kinase 26 (Homo sapiens, UniProt Q9P289); assay: Inhibition of MST4 (unknown origin) in presence of ATP by enzymatic assay
[23] = molecular target: Phosphatidylinositol 4-phosphate 5-kinase type-1 gamma (Homo sapiens, UniProt O60331); assay: Inhibition of PIP5K1C (unknown origin) in presence of ATP by enzymatic assay
HepG2 [24] = assay: Induction of apoptosis in human HepG2 cells assessed as early apoptosis cells at 3 uM by annexinV staining (Rvb =4.16 %); format: functional
HepG2 [25] = assay: Induction of apoptosis in human HepG2 cells overexpressing MST2 assessed as early apoptosis cells at 3 uM by annexinV staining (Rvb =13.6 %); format: functional
[26] = Tmax in male Sprague-Dawley rat at 5 mg/kg, iv measured for 24 hrs by LC-MS/MS analysis; format: ADME, organism-based; settings: in vivo
Mus musculus [27] = assay: Protection against APAP induced liver injury in mouse assessed as continual expansion of centrilobular necrotic lesions at 1 mg/kg, ip administered at 2.5 hrs by TUNEL staining; format: functional, organism-based
Mus musculus [28] = assay: Protection against APAP induced liver injury in mouse assessed as cell death at 1 mg/kg, ip administered at 1.5 hrs in the presence of NAC relative to control; format: functional

Sequence of Calcium-dependent protein kinase 1 (Plasmodium falciparum) (P62344 2-524 limits assumed): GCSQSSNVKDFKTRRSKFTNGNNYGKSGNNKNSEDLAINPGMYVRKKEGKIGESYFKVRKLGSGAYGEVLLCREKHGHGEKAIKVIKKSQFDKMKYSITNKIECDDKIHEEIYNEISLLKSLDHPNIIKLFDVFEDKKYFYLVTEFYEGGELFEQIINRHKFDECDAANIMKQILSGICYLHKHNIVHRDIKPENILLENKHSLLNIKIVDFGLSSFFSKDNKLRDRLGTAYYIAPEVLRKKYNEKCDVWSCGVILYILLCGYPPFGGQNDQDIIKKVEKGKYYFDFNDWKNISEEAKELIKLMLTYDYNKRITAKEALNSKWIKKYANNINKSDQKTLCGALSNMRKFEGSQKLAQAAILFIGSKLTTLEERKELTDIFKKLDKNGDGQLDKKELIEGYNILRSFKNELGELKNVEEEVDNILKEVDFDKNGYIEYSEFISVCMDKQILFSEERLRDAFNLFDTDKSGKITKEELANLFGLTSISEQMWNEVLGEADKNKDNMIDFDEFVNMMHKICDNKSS
Sequence of Death-associated protein kinase 3 (Homo sapiens) (O43293 whole entry, looked up): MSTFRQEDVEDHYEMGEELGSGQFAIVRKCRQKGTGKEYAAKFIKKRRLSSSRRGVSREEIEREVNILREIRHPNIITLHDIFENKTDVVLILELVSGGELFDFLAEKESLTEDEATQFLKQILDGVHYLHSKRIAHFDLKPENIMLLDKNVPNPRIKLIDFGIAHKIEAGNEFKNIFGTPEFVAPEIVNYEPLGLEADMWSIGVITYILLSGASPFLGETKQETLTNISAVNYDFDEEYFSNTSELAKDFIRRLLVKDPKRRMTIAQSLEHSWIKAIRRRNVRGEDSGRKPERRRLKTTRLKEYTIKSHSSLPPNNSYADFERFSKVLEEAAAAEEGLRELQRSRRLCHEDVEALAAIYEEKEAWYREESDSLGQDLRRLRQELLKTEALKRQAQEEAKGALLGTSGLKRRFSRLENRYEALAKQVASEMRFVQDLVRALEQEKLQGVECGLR
Sequence of Mitotic checkpoint serine/threonine-protein kinase BUB1 (Homo sapiens) (O43683 whole entry, looked up): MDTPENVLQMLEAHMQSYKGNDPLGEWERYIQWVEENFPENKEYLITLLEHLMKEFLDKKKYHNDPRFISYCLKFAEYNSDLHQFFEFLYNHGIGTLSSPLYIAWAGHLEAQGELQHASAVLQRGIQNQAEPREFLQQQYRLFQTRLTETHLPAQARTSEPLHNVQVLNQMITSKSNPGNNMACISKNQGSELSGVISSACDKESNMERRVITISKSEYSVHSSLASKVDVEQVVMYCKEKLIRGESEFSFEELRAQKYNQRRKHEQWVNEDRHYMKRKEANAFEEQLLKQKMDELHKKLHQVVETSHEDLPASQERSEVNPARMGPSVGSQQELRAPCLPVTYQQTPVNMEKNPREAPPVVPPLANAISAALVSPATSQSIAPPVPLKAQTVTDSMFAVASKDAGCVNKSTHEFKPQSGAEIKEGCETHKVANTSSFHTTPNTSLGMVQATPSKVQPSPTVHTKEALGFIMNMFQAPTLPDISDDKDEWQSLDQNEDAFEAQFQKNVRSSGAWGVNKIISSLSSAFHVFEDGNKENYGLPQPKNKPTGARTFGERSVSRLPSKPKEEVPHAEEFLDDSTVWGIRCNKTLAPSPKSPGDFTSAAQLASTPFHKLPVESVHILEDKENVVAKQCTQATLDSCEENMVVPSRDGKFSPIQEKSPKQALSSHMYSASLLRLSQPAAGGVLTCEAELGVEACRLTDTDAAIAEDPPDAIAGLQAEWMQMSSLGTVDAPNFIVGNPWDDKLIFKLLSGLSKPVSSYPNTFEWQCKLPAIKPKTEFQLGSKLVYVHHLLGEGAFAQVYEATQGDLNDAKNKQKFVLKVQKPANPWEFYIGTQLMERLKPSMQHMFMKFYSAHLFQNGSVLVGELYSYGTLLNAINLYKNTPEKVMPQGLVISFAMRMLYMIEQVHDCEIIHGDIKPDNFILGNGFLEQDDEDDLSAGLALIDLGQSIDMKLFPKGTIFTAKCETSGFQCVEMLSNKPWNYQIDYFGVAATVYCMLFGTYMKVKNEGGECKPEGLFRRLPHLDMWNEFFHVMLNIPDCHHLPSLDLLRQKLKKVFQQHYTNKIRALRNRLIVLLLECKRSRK
Sequence of Serine/threonine-protein kinase 26 (Q9P289 whole entry): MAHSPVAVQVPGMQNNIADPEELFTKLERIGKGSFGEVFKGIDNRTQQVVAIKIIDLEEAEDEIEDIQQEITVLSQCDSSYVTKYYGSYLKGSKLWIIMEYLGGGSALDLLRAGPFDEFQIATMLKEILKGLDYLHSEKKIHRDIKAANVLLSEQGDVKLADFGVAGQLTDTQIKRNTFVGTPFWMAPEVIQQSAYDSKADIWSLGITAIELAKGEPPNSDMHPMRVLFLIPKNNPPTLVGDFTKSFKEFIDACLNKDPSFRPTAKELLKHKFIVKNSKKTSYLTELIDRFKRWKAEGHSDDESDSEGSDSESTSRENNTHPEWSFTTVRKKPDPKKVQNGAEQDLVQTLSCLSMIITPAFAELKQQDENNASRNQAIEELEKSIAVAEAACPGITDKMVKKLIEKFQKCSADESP
Sequence of Calcium/calmodulin-dependent protein kinase type 1 (Homo sapiens) (Q14012 whole entry, looked up): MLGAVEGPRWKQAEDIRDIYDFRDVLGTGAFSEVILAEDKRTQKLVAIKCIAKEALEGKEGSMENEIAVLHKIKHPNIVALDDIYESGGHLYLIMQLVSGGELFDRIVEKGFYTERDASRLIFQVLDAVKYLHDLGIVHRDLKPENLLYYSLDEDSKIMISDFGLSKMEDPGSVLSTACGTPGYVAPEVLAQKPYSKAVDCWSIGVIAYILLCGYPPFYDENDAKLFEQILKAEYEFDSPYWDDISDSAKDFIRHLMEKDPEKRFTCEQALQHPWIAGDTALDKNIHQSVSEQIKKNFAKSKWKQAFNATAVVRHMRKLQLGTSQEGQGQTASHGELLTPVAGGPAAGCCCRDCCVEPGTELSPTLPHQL
Sequence of Phosphatidylinositol 4,5-bisphosphate 3-kinase catalytic subunit alpha isoform (Homo sapiens), P42336 [E545A] (P42336 whole entry E545A, canonical isoform): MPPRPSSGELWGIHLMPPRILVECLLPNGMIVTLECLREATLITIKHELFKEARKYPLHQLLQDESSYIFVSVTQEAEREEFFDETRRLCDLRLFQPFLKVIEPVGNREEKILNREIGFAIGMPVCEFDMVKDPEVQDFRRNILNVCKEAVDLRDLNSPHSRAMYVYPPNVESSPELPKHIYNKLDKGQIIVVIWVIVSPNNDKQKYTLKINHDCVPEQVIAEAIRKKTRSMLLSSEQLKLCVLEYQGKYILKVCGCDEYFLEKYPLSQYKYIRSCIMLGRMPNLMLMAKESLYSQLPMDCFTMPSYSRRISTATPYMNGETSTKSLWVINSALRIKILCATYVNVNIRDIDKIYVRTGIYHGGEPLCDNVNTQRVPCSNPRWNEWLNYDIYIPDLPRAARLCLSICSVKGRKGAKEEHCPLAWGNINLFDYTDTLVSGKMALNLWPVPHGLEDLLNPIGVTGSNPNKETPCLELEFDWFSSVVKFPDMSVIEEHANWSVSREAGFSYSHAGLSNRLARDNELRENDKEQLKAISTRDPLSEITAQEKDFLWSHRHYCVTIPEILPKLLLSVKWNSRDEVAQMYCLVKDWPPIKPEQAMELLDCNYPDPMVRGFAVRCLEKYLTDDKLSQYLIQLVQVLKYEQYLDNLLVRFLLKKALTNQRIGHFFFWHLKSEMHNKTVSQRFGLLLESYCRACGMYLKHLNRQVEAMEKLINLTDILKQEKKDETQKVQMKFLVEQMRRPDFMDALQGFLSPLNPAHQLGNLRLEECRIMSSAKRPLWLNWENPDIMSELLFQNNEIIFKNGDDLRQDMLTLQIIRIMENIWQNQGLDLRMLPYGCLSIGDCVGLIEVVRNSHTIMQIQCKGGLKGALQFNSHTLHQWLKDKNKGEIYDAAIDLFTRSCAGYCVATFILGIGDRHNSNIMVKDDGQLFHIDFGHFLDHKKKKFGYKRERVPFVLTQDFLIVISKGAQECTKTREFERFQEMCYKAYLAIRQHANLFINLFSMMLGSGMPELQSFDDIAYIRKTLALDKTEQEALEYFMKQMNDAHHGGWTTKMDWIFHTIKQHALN
Sequence of Protein kinase C theta type (Homo sapiens) (Q04759 whole entry, looked up): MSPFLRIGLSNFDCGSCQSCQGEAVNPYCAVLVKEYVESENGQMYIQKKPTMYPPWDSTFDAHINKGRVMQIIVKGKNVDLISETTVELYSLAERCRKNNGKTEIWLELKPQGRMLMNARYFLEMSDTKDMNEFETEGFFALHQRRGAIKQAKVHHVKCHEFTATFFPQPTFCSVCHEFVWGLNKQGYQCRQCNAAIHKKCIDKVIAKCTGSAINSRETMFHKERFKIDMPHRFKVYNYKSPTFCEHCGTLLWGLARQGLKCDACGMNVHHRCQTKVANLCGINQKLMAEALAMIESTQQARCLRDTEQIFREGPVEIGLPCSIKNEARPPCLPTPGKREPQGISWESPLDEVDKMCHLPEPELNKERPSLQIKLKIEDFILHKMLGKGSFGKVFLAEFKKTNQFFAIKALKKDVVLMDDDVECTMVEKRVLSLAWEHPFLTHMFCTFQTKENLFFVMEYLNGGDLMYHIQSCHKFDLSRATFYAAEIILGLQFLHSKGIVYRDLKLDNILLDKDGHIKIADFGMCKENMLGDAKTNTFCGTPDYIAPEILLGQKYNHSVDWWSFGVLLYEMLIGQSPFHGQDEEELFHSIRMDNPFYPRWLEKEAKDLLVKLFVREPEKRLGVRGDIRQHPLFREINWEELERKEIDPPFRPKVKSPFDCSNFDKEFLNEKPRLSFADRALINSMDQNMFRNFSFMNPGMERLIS
Sequence of Phosphatidylinositol 5-phosphate 4-kinase type-2 beta (Homo sapiens) (P78356 whole entry): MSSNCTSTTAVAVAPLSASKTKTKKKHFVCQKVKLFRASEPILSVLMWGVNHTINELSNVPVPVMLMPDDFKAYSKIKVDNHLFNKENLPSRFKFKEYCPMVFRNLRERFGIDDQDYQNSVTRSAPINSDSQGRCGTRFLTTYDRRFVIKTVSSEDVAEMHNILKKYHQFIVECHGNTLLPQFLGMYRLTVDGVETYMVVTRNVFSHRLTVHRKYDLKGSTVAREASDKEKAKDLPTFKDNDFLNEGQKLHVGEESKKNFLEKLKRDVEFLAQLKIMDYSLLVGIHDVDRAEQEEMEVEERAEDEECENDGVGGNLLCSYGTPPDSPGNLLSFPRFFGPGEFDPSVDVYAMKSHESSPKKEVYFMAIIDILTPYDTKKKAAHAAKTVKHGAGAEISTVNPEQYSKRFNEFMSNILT

CN1C(=O)c2sccc2N(C)c2nc(Nc3ccc(S(N)(=O)=O)cc3)ncc21
Activity [1]: 39%
Activity [2]: 95%
Activity [3]: 95%
Activity [4]: 94%
Activity [5]: 63%
Activity [6]: 79%
Activity [7]: 100%
Activity [8]: 100%
Activity [9]: 84%
Activity [10]: 79%
Activity [11]: 94%
Activity [12]: 100%
Activity [13]: 81%
Activity [14]: 77%
Activity [15]: 100%
Activity [16]: 100%
Activity [17]: 14%
Activity [18]: 99%
Activity [19]: 87%
Activity [20]: 9.5%
Activity [21]: 86%
IC50 [22]: 27.3 nM
IC50 [23]: 436 nM
Activity (HepG2 [24]): 4.04%
Activity (HepG2 [25]): 5.12%
Tmax [26]: 4.98 min
Activity (Mus musculus [27]): Active
Activity (Mus musculus [28]): 100%
